From ChEMBL document CHEMBL4251566 (Eur J Med Chem, 2018) come the findings set out here.

pIC50: −log10 of the molar value.

Sequence of Tyrosine-protein kinase BTK (Q06187 whole entry): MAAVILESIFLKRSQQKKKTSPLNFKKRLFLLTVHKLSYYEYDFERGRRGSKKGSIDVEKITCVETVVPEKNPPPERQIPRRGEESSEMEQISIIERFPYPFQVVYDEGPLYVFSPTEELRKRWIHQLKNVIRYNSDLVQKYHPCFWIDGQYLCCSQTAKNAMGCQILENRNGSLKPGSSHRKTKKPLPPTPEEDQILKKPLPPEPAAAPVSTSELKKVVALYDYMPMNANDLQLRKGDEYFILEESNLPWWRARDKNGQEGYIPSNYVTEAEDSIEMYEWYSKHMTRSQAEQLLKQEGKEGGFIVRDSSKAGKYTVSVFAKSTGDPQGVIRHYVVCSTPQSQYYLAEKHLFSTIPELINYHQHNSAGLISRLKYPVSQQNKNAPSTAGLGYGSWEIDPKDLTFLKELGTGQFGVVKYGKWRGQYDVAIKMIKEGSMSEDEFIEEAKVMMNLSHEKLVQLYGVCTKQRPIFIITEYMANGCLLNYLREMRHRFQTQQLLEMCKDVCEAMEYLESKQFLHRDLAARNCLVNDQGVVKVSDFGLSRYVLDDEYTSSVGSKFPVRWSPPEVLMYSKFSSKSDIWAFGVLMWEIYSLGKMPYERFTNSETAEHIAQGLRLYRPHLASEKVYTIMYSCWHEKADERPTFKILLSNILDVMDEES

The first assay has as its target Tyrosine-protein kinase BTK (Homo sapiens, UniProt Q06187). Description: Inhibition of recombinant full-length N-terminal His-tagged human BTK expressed in baculovirus infected Sf9 insect cells using Poly(4:1 Glu,Tyr) peptide substrate incubated for 60 mins by ADP-Glo luminescence assay.
Turning to `C=CC(=O)Nc1cccc(Nc2nc(Nc3ccc(OCCCN4CCOCC4)c(Cl)c3)ncc2Cl)c1`, the pIC50 was 9.15.
Still for that read-out and setting: in the case of `C=CC(=O)Nc1cccc(Nc2nc(Nc3ccc(OCCCN4CCOCC4)c(OC)c3)ncc2Cl)c1` it was 7.50.
Take `C=CC(=O)Nc1cccc(Nc2nc(Nc3ccc(OCCCN4CCN(CC)CC4)cc3C)ncc2Cl)c1`: the pIC50 is less than 7.00.
Same read-out and setting: in the case of `C=CC(=O)Nc1cccc(Nc2nc(Nc3ccc(OC)c(OCCCN4CCOCC4)c3)ncc2F)c1` it was 9.15; in that of `C=CC(=O)Nc1cccc(Nc2nc(Nc3ccc(OCC(=O)N4CCOCC4)c(OC)c3)ncc2Cl)c1`, 7.98.
The same measure, in the same setting: the same measure for `C=CC(=O)Nc1cccc(Nc2nc(Nc3ccc(OCC(=O)N4CCOCC4)c(OC)c3)ncc2F)c1`: 7.77; for `C=CC(=O)Nc1cccc(Nc2nc(Nc3ccc(OCCCN4CCN(CC)CC4)cc3C)ncc2F)c1`: 7.05.

The target in a further assay is T1, Tyrosine-protein kinase JAK3 (Homo sapiens, UniProt P52333).
T1 sequence (P52333 whole entry): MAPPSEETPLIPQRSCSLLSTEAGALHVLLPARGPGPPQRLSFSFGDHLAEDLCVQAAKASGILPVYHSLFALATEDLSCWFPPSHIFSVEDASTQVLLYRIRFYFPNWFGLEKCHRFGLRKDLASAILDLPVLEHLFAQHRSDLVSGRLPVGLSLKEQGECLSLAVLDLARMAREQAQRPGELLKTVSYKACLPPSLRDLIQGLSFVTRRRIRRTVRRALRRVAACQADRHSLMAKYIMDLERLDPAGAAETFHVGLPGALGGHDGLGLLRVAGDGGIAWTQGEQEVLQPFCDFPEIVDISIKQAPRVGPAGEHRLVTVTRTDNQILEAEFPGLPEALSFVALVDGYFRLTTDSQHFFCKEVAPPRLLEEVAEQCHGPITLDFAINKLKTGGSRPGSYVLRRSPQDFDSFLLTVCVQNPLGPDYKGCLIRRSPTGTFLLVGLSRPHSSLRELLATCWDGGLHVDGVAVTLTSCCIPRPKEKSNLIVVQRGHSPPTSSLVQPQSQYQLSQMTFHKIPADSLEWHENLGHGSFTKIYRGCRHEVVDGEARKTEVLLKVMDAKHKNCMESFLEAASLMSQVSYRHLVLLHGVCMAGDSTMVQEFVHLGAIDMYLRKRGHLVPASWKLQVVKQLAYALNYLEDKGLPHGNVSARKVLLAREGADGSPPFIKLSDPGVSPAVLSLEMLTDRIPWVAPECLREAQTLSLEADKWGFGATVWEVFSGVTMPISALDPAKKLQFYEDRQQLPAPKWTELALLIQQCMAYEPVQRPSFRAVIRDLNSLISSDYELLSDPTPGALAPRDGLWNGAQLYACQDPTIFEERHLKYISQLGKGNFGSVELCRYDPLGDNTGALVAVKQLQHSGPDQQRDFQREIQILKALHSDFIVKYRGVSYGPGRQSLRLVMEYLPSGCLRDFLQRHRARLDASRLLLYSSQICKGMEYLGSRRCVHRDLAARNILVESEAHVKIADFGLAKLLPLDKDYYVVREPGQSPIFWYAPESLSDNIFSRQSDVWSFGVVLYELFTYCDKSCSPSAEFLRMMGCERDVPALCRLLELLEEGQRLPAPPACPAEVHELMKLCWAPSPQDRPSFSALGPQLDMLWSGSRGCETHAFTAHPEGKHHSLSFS
As to the kind of experiment: Inhibition of recombinant N-terminal GST-tagged human JAK3 (781 to end residues) expressed in baculovirus infected Sf9 insect cells using Poly(4:1 Glu,Tyr) peptide substrate incubated for 60 mins by ADP-Glo luminescence assay. Summed up: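 ADP-Glo luminescent kinase assay. The kinase reaction ran 60 min at room temperature in 1× kinase buffer. ADP-Glo reagent was added to stop the reaction and deplete ATP, followed by 40 min at room temperature. Detection reagent then converted ADP to ATP for a luciferase readout, followed by 30 min at room temperature. Luminescence was integrated over 0.5–1 s, and IC50 came from curve fitting.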
For `C=CC(=O)Nc1cccc(Nc2nc(Nc3ccc(OCCCN4CCOCC4)c(Cl)c3)ncc2Cl)c1`, the negative-log IC50 (pIC50) is 8.97.
On the same count and under the same terms, in the case of `C=CC(=O)Nc1cccc(Nc2nc(Nc3ccc(OCCCN4CCOCC4)c(OC)c3)ncc2Cl)c1` it was 8.17; in that of `C=CC(=O)Nc1cccc(Nc2nc(Nc3ccc(OCCCN4CCN(CC)CC4)cc3C)ncc2Cl)c1`, less than 7.00; in that of `C=CC(=O)Nc1cccc(Nc2nc(Nc3ccc(OC)c(OCCCN4CCOCC4)c3)ncc2F)c1`, 9.02.
Regarding `C=CC(=O)Nc1cccc(Nc2nc(Nc3ccc(OCC(=O)N4CCOCC4)c(OC)c3)ncc2Cl)c1`, the negative logarithm of the IC50 (pIC50) is 7.67.
Turning to `C=CC(=O)Nc1cccc(Nc2nc(Nc3ccc(OCC(=O)N4CCOCC4)c(OC)c3)ncc2F)c1`, the pIC50 was 7.95.
The same measure, in the same setting: the same measure for `C=CC(=O)Nc1cccc(Nc2nc(Nc3ccc(OCCCN4CCN(CC)CC4)cc3C)ncc2F)c1`: less than 7.00.

The subject of a further assay is Ramos. As to the kind of experiment: Antiproliferative activity against human Ramos cells after 72 hrs by CCK-8 assay.
With `C=CC(=O)Nc1cccc(Nc2nc(Nc3ccc(OCCCN4CCOCC4)c(Cl)c3)ncc2Cl)c1`, the pIC50 is 5.70.
`C=CC(=O)Nc1cccc(Nc2nc(Nc3ccc(OCCCN4CCOCC4)c(OC)c3)ncc2Cl)c1` had a pIC50 of 5.60.
Same read-out and setting: in the case of `C=CC(=O)Nc1cccc(Nc2nc(Nc3ccc(OCCCN4CCN(CC)CC4)cc3C)ncc2Cl)c1` it was 4.84; in that of `C=CC(=O)Nc1cccc(Nc2nc(Nc3ccc(OC)c(OCCCN4CCOCC4)c3)ncc2F)c1`, 4.95; in that of `C=CC(=O)Nc1cccc(Nc2nc(Nc3ccc(OCC(=O)N4CCOCC4)c(OC)c3)ncc2Cl)c1`, less than 4.40.
The same measure, in the same setting: in the case of `C=CC(=O)Nc1cccc(Nc2nc(Nc3ccc(OCC(=O)N4CCOCC4)c(OC)c3)ncc2F)c1` it was less than 4.40; in that of `C=CC(=O)Nc1cccc(Nc2nc(Nc3ccc(OCCCN4CCN(CC)CC4)cc3C)ncc2F)c1`, 4.73.

A further assay relates to Raji. As to the kind of experiment: Antiproliferative activity against human Raji cells after 72 hrs by CCK-8 assay. Format: functional, cell-based. Summed up: (§1)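 CCK-8 viability assay. Cells were seeded at 3000/well in RPMI-1640 with 10% FBS at 37 °C, 5% CO2, for 4 h before treatment. Exposure was 72 h at five concentrations (1.25, 5, 10, 20, 40 µM), each in five replicates. Absorbance was read at 450 nm. IC50 came from dose-response curves, as the mean of at least three separate experiments.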
`C=CC(=O)Nc1cccc(Nc2nc(Nc3ccc(OCCCN4CCOCC4)c(Cl)c3)ncc2Cl)c1` gave a pIC50 of 4.65.
Compound `C=CC(=O)Nc1cccc(Nc2nc(Nc3ccc(OCCCN4CCOCC4)c(OC)c3)ncc2Cl)c1` had a negative-log IC50 (pIC50) of 5.23.
The same measure, in the same setting: the same measure for `C=CC(=O)Nc1cccc(Nc2nc(Nc3ccc(OCCCN4CCN(CC)CC4)cc3C)ncc2Cl)c1`: 4.45.
Same read-out and setting: in the case of `C=CC(=O)Nc1cccc(Nc2nc(Nc3ccc(OC)c(OCCCN4CCOCC4)c3)ncc2F)c1` it was 4.86; in that of `C=CC(=O)Nc1cccc(Nc2nc(Nc3ccc(OCC(=O)N4CCOCC4)c(OC)c3)ncc2Cl)c1`, 4.65; in that of `C=CC(=O)Nc1cccc(Nc2nc(Nc3ccc(OCC(=O)N4CCOCC4)c(OC)c3)ncc2F)c1`, 4.95.
In turn, `C=CC(=O)Nc1cccc(Nc2nc(Nc3ccc(OCCCN4CCN(CC)CC4)cc3C)ncc2F)c1` showed a pIC50 of 4.58.

The next assay concerns NAMALVA. Description: Antiproliferative activity against human NAMALWA cells after 72 hrs by CCK-8 assay. Format: functional, cell-based. Summed up: as §1
As to `C=CC(=O)Nc1cccc(Nc2nc(Nc3ccc(OCCCN4CCOCC4)c(Cl)c3)ncc2Cl)c1`, the pIC50 is 4.71.
Still for that read-out and setting: the same measure for `C=CC(=O)Nc1cccc(Nc2nc(Nc3ccc(OCCCN4CCOCC4)c(OC)c3)ncc2Cl)c1`: 4.84.
The same measure, in the same setting: the same measure for `C=CC(=O)Nc1cccc(Nc2nc(Nc3ccc(OCCCN4CCN(CC)CC4)cc3C)ncc2Cl)c1`: 4.45.
Same read-out and setting: the same measure for `C=CC(=O)Nc1cccc(Nc2nc(Nc3ccc(OC)c(OCCCN4CCOCC4)c3)ncc2F)c1`: 5.50; for `C=CC(=O)Nc1cccc(Nc2nc(Nc3ccc(OCC(=O)N4CCOCC4)c(OC)c3)ncc2Cl)c1`: 4.76.
Take `C=CC(=O)Nc1cccc(Nc2nc(Nc3ccc(OCC(=O)N4CCOCC4)c(OC)c3)ncc2F)c1`: the negative-log IC50 (pIC50) is 4.82.
The same measure, in the same setting: in the case of `C=CC(=O)Nc1cccc(Nc2nc(Nc3ccc(OCCCN4CCN(CC)CC4)cc3C)ncc2F)c1` it was 4.57.
